Assay results: ChEMBL document CHEMBL2440116, “Structure-activity relationships of 2-aminothiazoles effective against Mycobacterium tuberculosis” (Bioorg Med Chem, 2013)
pEC50: −log10 of the molar value. In brackets after ≈: the same amount, converted by molar mass.

How the values were obtained:
[1] = test system: Mycobacterium tuberculosis; assay: Antitubercular activity against Mycobacterium tuberculosis H37Rv in GAST media with glycerol and alanine after 7 to 14 days by broth microdilution method; assay type: functional
[2] = test system: Mycobacterium tuberculosis; assay: Antitubercular activity against Mycobacterium tuberculosis H37Rv in Middlebrook 7H9 broth with butyrate after 7 to 14 days by broth microdilution method; assay type: functional
[3] = test system: Mycobacterium tuberculosis; assay: Antitubercular activity against Mycobacterium tuberculosis H37Rv in Middlebrook 7H9 broth with glucose after 7 to 14 days by broth microdilution method; assay type: functional
How it was run: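 Broth microdilution of H37Rv in 7H9 with 0.8 g/L NaCl, 5 g/L BSA fraction V, 4 g/L glucose and 0.05% Tyloxapol. Run in quadruplicate from DMSO stocks with DMSO controls; isoniazid positive control.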

[4] = Therapeutic index, ratio of EC50 for african green monkey Vero cells to MIC for Mycobacterium tuberculosis H37Rv; assay type: cell-based; conditions: read-out: TI
Vero = assay: Cytotoxicity against african green monkey Vero cells after 72 hrs by MTT assay; assay type: cell-based; conditions: Chlorocebus sabaeus
How it was run: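 Vero (CCL-81) cells in MEM with 10% FBS, penicillin-streptomycin and Glutamax, seeded at 3.0×10⁴ per well and left to adhere overnight. Compounds added from DMSO at final 100–0.16 μM, triplicate, for 72 h at 37 °C, 4.5% CO2. Then MTT 1.0 mg/mL in phenol-red-free RPMI for 3 h, formazan dissolved in isopropanol, A570 minus A690. Viability taken relative to DMSO control; EC50 from dose-response curves.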

SMILES	MIC99 [1] [µM]	MIC99 [2] [µM]	MIC99 [3] [µM]	selectivity ratio [4]	pEC50 (Vero)
O=C(Nc1nc(-c2ccccn2)cs1)c1ccc(Cl)cc1	0.39 (≈ 0.123 µg/mL)	0.78 (≈ 0.246 µg/mL)	1.6 (≈ 0.505 µg/mL)	–	–
Cc1cccc(Nc2nc(-c3ccccn3)cs2)n1	0.78 (≈ 0.209 µg/mL)	3.1 (≈ 0.832 µg/mL)	6.3 (≈ 1.69 µg/mL)	–	–
O=C(Nc1nc(-c2cscn2)cs1)c1ccccc1	≥ 25	–	> 25	–	–
O=C(Nc1nc(-c2ccccn2)cs1)c1ccc(OCc2ccccc2)cc1	0.098 (≈ 0.038 µg/mL)	–	0.19 (≈ 0.0736 µg/mL)	6	5.64
O=C(Nc1nc(-c2ccccn2)cs1)c1cccs1	–	–	1.6 (≈ 0.46 µg/mL)	–	–
CCCCCCCC(=O)Nc1nc(-c2ccccn2)cs1	0.78 (≈ 0.237 µg/mL)	6.3 (≈ 1.91 µg/mL)	6.3 (≈ 1.91 µg/mL)	–	–
O=C(Nc1nnc(-c2ccccn2)s1)c1ccccc1F	> 6.25	–	> 6.25	–	–
O=C(Nc1nnc(-c2ccccn2)o1)c1ccccc1F	6.25 (≈ 1.78 µg/mL)	–	12.5 (≈ 3.55 µg/mL)	–	–
O=C(Nc1nc(-c2ccccn2)cs1)c1ccco1	1.6 (≈ 0.434 µg/mL)	6.3 (≈ 1.71 µg/mL)	3.1 (≈ 0.841 µg/mL)	–	–
O=C(Nc1nc(-c2ccccn2)cs1)c1c(F)cccc1Cl	0.19 (≈ 0.0634 µg/mL)	0.39 (≈ 0.13 µg/mL)	0.78 (≈ 0.26 µg/mL)	–	5.89
O=C(Nc1nc(-c2ccccn2)cs1)c1ccc(F)c(F)c1	0.39 (≈ 0.124 µg/mL)	3.1 (≈ 0.984 µg/mL)	1.6 (≈ 0.508 µg/mL)	–	–
O=C(Nc1nc(-c2ccccn2)cs1)c1ccsc1	0.78 (≈ 0.224 µg/mL)	3.1 (≈ 0.891 µg/mL)	1.6 (≈ 0.46 µg/mL)	–	–
O=C(Nc1nc(-c2ccccn2)cs1)C1CCCC1	–	3.1 (≈ 0.847 µg/mL)	12.5 (≈ 3.42 µg/mL)	–	–
FC(F)(F)c1ccc(Nc2nc(-c3ccccn3)cs2)cc1	≥ 12.5	12.5 (≈ 4.02 µg/mL)	25 (≈ 8.03 µg/mL)	–	–
O=C(Nc1nc(-c2ccccn2)cs1)c1cccnc1Cl	0.19 (≈ 0.0602 µg/mL)	–	0.39 (≈ 0.124 µg/mL)	2	5.72
O=C(Nc1nc(-c2ccccn2)cs1)c1ccc(F)cc1F	0.19 (≈ 0.0603 µg/mL)	–	0.39 (≈ 0.124 µg/mL)	9	5.14
O=C(Nc1nc(-c2ccccn2)cs1)c1ccoc1	–	6.3 (≈ 1.71 µg/mL)	3.1 (≈ 0.841 µg/mL)	–	–
O=C(Nc1nc(-c2ccccn2)cs1)c1cc(F)cc(F)c1	0.049 (≈ 0.0155 µg/mL)	0.098 (≈ 0.0311 µg/mL)	0.19 (≈ 0.0603 µg/mL)	8	5.82

SMILES	MIC99 [1] [µM]	MIC99 [2] [µM]	MIC99 [3] [µM]	selectivity ratio [4]	pEC50 (Vero)
O=C(Nc1nc(-c2ccccn2)cs1)c1ccccc1Br	0.098 (≈ 0.0353 µg/mL)	–	0.39 (≈ 0.14 µg/mL)	–	5.46
O=C(Nc1nc(-c2ccccn2)co1)c1ccccc1	25 (≈ 6.63 µg/mL)	–	25 (≈ 6.63 µg/mL)	–	–
O=C(Nc1nc(-c2ccccn2)cs1)c1ccccc1[N+](=O)[O-]	0.78 (≈ 0.255 µg/mL)	–	1.6 (≈ 0.522 µg/mL)	–	–
FC(F)(F)c1cccc(Nc2nc(-c3ccccn3)cs2)c1	> 12.5	25 (≈ 8.03 µg/mL)	25 (≈ 8.03 µg/mL)	–	–
O=C(Nc1nc(-c2ccccn2)cs1)c1cccc(F)c1F	0.098 (≈ 0.0311 µg/mL)	0.19 (≈ 0.0603 µg/mL)	0.39 (≈ 0.124 µg/mL)	18	5.14
c1ccc(Nc2nc(-c3ccccn3)cs2)nc1	0.39 (≈ 0.0992 µg/mL)	0.39 (≈ 0.0992 µg/mL)	0.78 (≈ 0.198 µg/mL)	–	–
CC(=O)c1cccc(C(=O)Nc2nc(-c3ccccn3)cs2)c1	0.098 (≈ 0.0317 µg/mL)	0.19 (≈ 0.0614 µg/mL)	0.39 (≈ 0.126 µg/mL)	4	5.82
Cc1ccccc1Nc1nc(-c2ccccn2)cs1	3.1 (≈ 0.829 µg/mL)	12.5 (≈ 3.34 µg/mL)	12.5 (≈ 3.34 µg/mL)	–	–
O=C(Nc1nc(-c2ccccn2)cs1)c1cccc(OCc2ccccc2)c1	0.19 (≈ 0.0736 µg/mL)	0.049 (≈ 0.019 µg/mL)	0.39 (≈ 0.151 µg/mL)	32	4.84
CN(C(=O)c1ccccc1)c1nc(-c2ccccn2)cs1	≥ 25	–	> 25	–	–
O=C(Nc1nc(-c2ccccn2)cs1)c1c(F)cccc1F	0.19 (≈ 0.0603 µg/mL)	0.78 (≈ 0.248 µg/mL)	0.78 (≈ 0.248 µg/mL)	4	5.49
FC(F)(F)c1ccccc1Nc1nc(-c2ccccn2)cs1	6.3 (≈ 2.02 µg/mL)	6.3 (≈ 2.02 µg/mL)	12 (≈ 3.86 µg/mL)	–	–
Cc1ccc(Nc2nc(-c3ccccn3)cs2)c(C)c1	6.3 (≈ 1.77 µg/mL)	12.5 (≈ 3.52 µg/mL)	12.5 (≈ 3.52 µg/mL)	–	–
O=C(Nc1nc(-c2ccccn2)cs1)c1ccncc1	0.78 (≈ 0.22 µg/mL)	3.1 (≈ 0.875 µg/mL)	1.6 (≈ 0.452 µg/mL)	–	–
Cc1cccc(C)c1Nc1nc(-c2ccccn2)cs1	3.1 (≈ 0.872 µg/mL)	12.5 (≈ 3.52 µg/mL)	12.5 (≈ 3.52 µg/mL)	–	–
COc1cccc(C(=O)Nc2nc(-c3ccccn3)cs2)c1	0.098 (≈ 0.0305 µg/mL)	–	0.19 (≈ 0.0592 µg/mL)	7	5.55
CC(=O)c1ccc(C(=O)Nc2nc(-c3ccccn3)cs2)cc1	–	0.19 (≈ 0.0614 µg/mL)	0.39 (≈ 0.126 µg/mL)	–	4.98
CCCCCC(=O)Nc1nc(-c2ccccn2)cs1	3.1 (≈ 0.854 µg/mL)	3.1 (≈ 0.854 µg/mL)	6.3 (≈ 1.73 µg/mL)	–	–
